Shown are actives, neighbours in structure and some others; about 2.6% of the full set was active somewhere.
miR-122 sensor = miR-122 inhibition in Huh7 cells | Huh7 miR-122 Renilla luciferase sensor, 48 h; neutral wells = 0, positive control = 100 | activation (reporter increase), % at 12.5 µM | hit rate 0.3% among 340,000;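 active = mean replicate activation score at least 90 and every replicate individually at or above 90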;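 note: higher luciferase means less miR-122 activity so hits act as miR-122 inhibitors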
Ecoli rRNA inh = inhibitors of bacterial rRNA selective over humanized ribosomes; E. coli WT GFP vs humanized-ribosome RFP mutants, fluorescence, 24 h; active compounds read low; DMSO median 0, no signal -100; GFP signal change (wild-type ribosome), % (test concentration not listed); hit rate 1.6% among 350,000; AID 720706;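 active = significant combined selectivity score with lowered wild-type GFP, culture density cut under 30%, mutant RFP and density less affected; inactive = any of these conditions unmet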
HIV Env fusion = blocks HIV Env-driven cell-cell fusion; hit rate 1.1% among 360,000; AID 651610; HeLa-JRFL Env/CEM21 cell fusion, luciferase; inhibition, % at 12.3 µM;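 active = mean replicate inhibition score of at least 50 and every replicate individually at or above 50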;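 note: 0% = plate neutral controls and 100% = maraviroc near 300 nM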
S100A4 MyoIIA = inhibitors of human S100A4 binding to myosin IIA peptide | inhibition, % at 10.7 µM | P26447 | hit rate 0.14% among 360,000 | S100A4/TAMRA-MyoIIA peptide fluorescence polarization;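 active = mean inhibition of at least 70% across replicates, with every replicate also reaching that level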
Target sequence (P26447 whole entry, looked up): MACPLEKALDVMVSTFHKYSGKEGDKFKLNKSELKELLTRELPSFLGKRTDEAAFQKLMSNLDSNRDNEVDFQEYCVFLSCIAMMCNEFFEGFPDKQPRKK
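Test system – S100A4 monomer (human) · Compound – single-point compound testing · Schedule – 5 min incubation before reading · Probe or stimulus – TAMRA-labelled myosin IIA heavy-chain peptide probe, 5 nM · Benchmarks – neutral control DMSO, positive control TFP · Medium – Calcium-containing HEPES buffer, pH 7.2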
Vif inh = blocks HIV Vif function. HEK293T cells, Vif self-association by quenched fluorescence, imaging, 24 h. AID 602346. inhibition, % at 7.49 µM. hit rate 0.35% among 340,000; in the data active = inhibition above about 50%, passing the limit was not always enough
FN deposit inh = fibronectin deposition inhibition; hit rate 0.086% among 350,000; inhibition, % at 12.6 µM; AID 743247; AH1F fibroblasts, Alexa488-fibronectin deposition fluorescence, overnight;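 active = mean inhibition across replicates of 30% or more, regardless of how many single replicates reach that level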;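 note: positive control wells lacked labelled fibronectin entirely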
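Material: AH1F fibroblast monolayer depositing Alexa488-labelled fibronectin into matrix / Amount: 10000 AH1F cells per well / Signal: fluorescence 485/525 nm / Medium: DMEM, 2% serum / Compound: single dose, pinned / Incubation: 1 h cell adhesion before compound, then overnight fibronectin incubation / Reagent: Alexa488-FN, 24 nM final / Read-out: inhibition of fibronectin deposition signal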
Starred values were filed as active, the others as inactive; x = no result given; ! = a repeat was not active; [ ] = dose if it differs, or a comment.

SMILES | miR-122 sensor | Ecoli rRNA inh | HIV Env fusion | S100A4 MyoIIA | Vif inh | FN deposit inh
COc1ccccc1-c1ccc2c(c1)O[C@H](CN(C)S(=O)(=O)c1ccc(F)cc1)[C@H](C)CN([C@@H](C)CO)S2(=O)=O | 0.6[16.7 µM] | 0.0 | x | -4.0 | x | x
CCCn1nnc(NC(=O)C(c2ccccc2)c2ccccc2)n1 | -4.2 | x | 3.6 | x | 50.2* | -0.2
COc1ccc(N2CCN(C(=O)C3CCCN(c4ncnc5c4nc4n5CCCCC4)C3)CC2)cc1 (stereo unspecified) | -7.2 | -26.3* | 24.1 | 8.7 | -1.8 | 0.5
C[C@@H]1CN([C@@H](C)CO)C(=O)c2cc(NC(=O)Cc3ccccc3)ccc2O[C@@H](C)CCCCO[C@H]1CN(C)C | 3.0[16.7 µM] | 1.0 | 1.1[16.7 µM] | 55.2 | x | x
CC[C@@]12C(=O)N(c3ccccc3)C(=O)N1[C@H](c1cccc(C)c1)[C@@H]1C(=O)N(Cc3ccccc3)C(=O)[C@@H]12 | -4.6 | 2.4 | 88.4* | -0.2 | -7.1 | -1.2
Cc1ccc(C)c(NC(=O)C(=O)NCCc2c[nH]c3ccccc23)c1 | -13.0 | -20.8* | 9.6 | -5.4 | -0.3 | -4.7
O=C(CSc1nc2ccccc2s1)Nc1ncccn1 | 1.0 | x | x | x | 33.0 | x
CCCNC(=O)N1CC2(C1)[C@@H](c1ccccc1)[C@@H](CO)N2C(=O)C1CC1 | x | 1.9 | x | 12.7 | x | x
O=C(Nc1ccc(S(=O)(=O)Nc2nccs2)cc1)c1cc(-c2ccccn2)nc2ccccc12 | x | -20.4 | 15.0 | -3.9 | 1.2 | -4.0
O=C(CN1CCOCC1)N[C@H]1CC[C@@H](CCNC(=O)C2CCC2)O[C@H]1CO | -5.4[16.7 µM] | 0.8 | -4.4[16.7 µM] | -17.4 | x | -3.9
O=C(NNS(=O)(=O)c1cccc(Cl)c1)c1cc(-c2ccc(F)cc2)nc2ccccc12 | -3.7 | -18.9* | 23.8 | -1.1 | -0.1 | -4.5
Cc1cnc(C(=O)OCC(=O)c2ccc(-c3ccccc3)cc2)cn1 | 0.5 | 7.6 | 18.5 | 0.2 | 0.5 | -2.5
C[C@@H]1CN([C@H](C)CO)C(=O)Cc2cc(NS(=O)(=O)c3ccc(Cl)cc3)ccc2O[C@@H]1CN(C)Cc1ccc(C(F)(F)F)cc1 | -5.5[16.7 µM] | -1.9 | 6.4[16.7 µM] | 23.4 | x | x
O=C(Cc1cccnc1)N[C@@H]1CC[C@@H](CCn2cc(Cc3ccccc3)nn2)O[C@@H]1CO | x | -1.6 | -8.7[16.7 µM] | 7.6 | x | x
Cc1ccc(C(C)(c2ccc(N)cc2)c2ccc(N)cc2)cc1 | -3.4 | -38.6* | 8.1 | -1.1 | 1.6 | 3.1
CCN(CC)c1ccc(/C=N/NC(=O)c2ccco2)cc1 | 8.6 | x | -296.5 | x | 6.7 | 11.5
Cc1cccc(COCC(CC(C)C)N2CCN(C(=O)c3ccc(C(F)(F)F)cc3)CCC2=O)c1 (stereo unspecified) | 2.1 | -0.7 | 82.9* | -7.3 | -1.7 | 11.7
COCC(=O)Nc1ccc2c(c1)C(=O)N(C)[C@@H]1CC[C@@H](CC(=O)NCC3CCCCC3)O[C@H]1CO2 | -2.5[16.7 µM] | 2.0 | x | 19.9 | x | -4.5
O=C(C[C@H]1CC[C@@H](NC(=O)Nc2ccc3c(c2)OCO3)[C@@H](CO)O1)NCCCN1CCOCC1 | x | 5.3 | x | x | x | -10.6
Cc1noc(C)c1S(=O)(=O)Nc1ccc2c(c1)C(=O)N([C@@H](C)CO)C[C@@H](C)[C@H](CN(C)Cc1ccc(Cl)c(Cl)c1)O2 | -2.9[16.7 µM] | -5.0 | -20.0[16.7 µM] | -6.7 | x | x
CC1(C)NC(=O)N(CCOCCOc2cccc(Oc3ccccc3)c2)C1=O | -1.3 | x | 60.2* | x | 10.9 | x
c1ccc(CN2CCN(C(c3ccccc3)c3ccccc3)CC2)cc1 | -6.7 | -23.9* | -5.5 | -0.9 | 12.9 | -3.4
CCOC(=O)N1CCN(C(=O)c2ccc3c(c2)N(Cc2cc(C)ccc2C)C(=O)c2ccccc2S3=O)CC1 (stereo unspecified) | -11.4 | -20.3* | 5.9 | 1.4 | -8.5 | 0.6
Cc1c(C(=O)Nc2ccccn2)oc2ccccc12 | 94.9* | 8.1 | x | 2.5 | -1.9 | x
CCCN1[C@@H]2c3ccc(-c4cccnc4)c(=O)n3C[C@@H]2[C@@H](CO)[C@@H]1C(=O)NCCN1CCCC1 | 1.0[16.7 µM] | -0.6 | x | x | x | x
SMILES | miR-122 sensor | Ecoli rRNA inh | HIV Env fusion | S100A4 MyoIIA | Vif inh | FN deposit inh
O=C(NC1CCCCC1)c1n[nH]c2c1CCCCC2 | -7.4 | 1.3 | 69.1* | 0.0 | -0.7 | 2.4
O=C(Nc1nc2ccc(Br)cc2s1)c1ccco1 | 3.8 | 8.4 | -105.6 | -2.9 | -10.2 | -1.9
COC(=O)c1ccc(Nc2nnc(-c3ccc(C)c(S(=O)(=O)NCC4CCCO4)c3)c3ccccc23)cc1 (stereo unspecified) | 249.7* | x | -14.2 | x | 3.2 | 8.9
C[C@@H]1CN([C@H](C)CO)C(=O)c2cc(Br)cnc2O[C@H]1CN(C)C(=O)C1CCC1 | -2.6[16.7 µM] | 7.7 | -4.6[16.7 µM] | x | x | x
O=C(Nc1ccc2c(c1)OCCO2)C1CCN(S(=O)(=O)c2ccc3c(c2)OCCO3)CC1 | 3.9 | -31.8* | 5.9 | 2.6 | -4.4 | -5.5
Clc1ncnc2scc(-c3ccccc3)c12 | 3.3 | x | -63.5 | x | 4.5 | -6.1
Cc1ccc(S(=O)(=O)N(C)C[C@@H]2OCCCC[C@@H](C)Oc3ccc(NC(=O)Nc4c(C)noc4C)cc3C(=O)N([C@@H](C)CO)C[C@H]2C)cc1 | 1.6[16.7 µM] | 0.9 | -10.0[16.7 µM] | 4.3 | x | -8.3
Cc1ccc(C)c(NC(=S)N2CCC(c3nc4ccccc4s3)CC2)c1 | -8.0 | -34.7* | x | -7.4 | 6.6 | x
CC(=NNC(=S)SCc1ccccc1)c1ccccn1 | x | -8.5 | 78.6* | 0.0 | 4.3 | 7.3
C=CCn1c(CCn2c3ccccc3c3ccccc32)n[nH]c1=S | 0.5 | -27.1* | -5.4 | 0.2 | -3.7 | -2.0
CCOC(=O)c1cc(OC(=O)c2cccs2)n(-c2ccccc2)n1 | 1.7 | -17.7* | x | -4.2 | 5.3 | x
CC(C)[C@H](C)NC(=O)N(C)C[C@H]1OCc2ccccc2-c2c(n(C)c3ccccc23)C(=O)N([C@H](C)CO)C[C@@H]1C | x | -1.8 | x | x | x | -7.7
Clc1ccc(C2Nc3cccc4cccc(c34)N2)cc1Cl | x | 11.5 | 5.4 | 2.3 | 57.9* | -4.3
Cc1nc(-c2ccccn2)nc(SCC(=O)c2ccccc2)c1Cl | 2.5 | -22.6* | -2.6 | 2.6 | 2.2 | 3.5
CN1[C@H](C(=O)Nc2ccccc2)[C@@H](CO)[C@@H]2Cn3c(ccc(-c4ccc(F)cc4)c3=O)[C@@H]21 | x | 1.2 | 15.9[16.7 µM] | -2.5 | x | x
CCc1ncc(/C=C2\C(=O)Nc3ccccc32)[nH]1 | -2.8 | -15.8 | 21.2 | -1.3 | 0.0 | 6.0

Screens deposited in PubChem BioAssay by Broad Institute.
